Several values for one entry are separate records, joined by “and”; a condition that tells them apart may be missing. Identical values can stand only once. Activity calls are given as the source filed them. No cut-off for these calls is given here.
Key:
[1] = biological target: T1, Mineralocorticoid receptor (Rattus norvegicus) (UniProt P22199); assay: Aldosterone (5 ug/kg) antagonist activity for urinary Na/k at 2500 ug/kg; assay type: functional; conditions: Urine
T1 sequence (whole entry): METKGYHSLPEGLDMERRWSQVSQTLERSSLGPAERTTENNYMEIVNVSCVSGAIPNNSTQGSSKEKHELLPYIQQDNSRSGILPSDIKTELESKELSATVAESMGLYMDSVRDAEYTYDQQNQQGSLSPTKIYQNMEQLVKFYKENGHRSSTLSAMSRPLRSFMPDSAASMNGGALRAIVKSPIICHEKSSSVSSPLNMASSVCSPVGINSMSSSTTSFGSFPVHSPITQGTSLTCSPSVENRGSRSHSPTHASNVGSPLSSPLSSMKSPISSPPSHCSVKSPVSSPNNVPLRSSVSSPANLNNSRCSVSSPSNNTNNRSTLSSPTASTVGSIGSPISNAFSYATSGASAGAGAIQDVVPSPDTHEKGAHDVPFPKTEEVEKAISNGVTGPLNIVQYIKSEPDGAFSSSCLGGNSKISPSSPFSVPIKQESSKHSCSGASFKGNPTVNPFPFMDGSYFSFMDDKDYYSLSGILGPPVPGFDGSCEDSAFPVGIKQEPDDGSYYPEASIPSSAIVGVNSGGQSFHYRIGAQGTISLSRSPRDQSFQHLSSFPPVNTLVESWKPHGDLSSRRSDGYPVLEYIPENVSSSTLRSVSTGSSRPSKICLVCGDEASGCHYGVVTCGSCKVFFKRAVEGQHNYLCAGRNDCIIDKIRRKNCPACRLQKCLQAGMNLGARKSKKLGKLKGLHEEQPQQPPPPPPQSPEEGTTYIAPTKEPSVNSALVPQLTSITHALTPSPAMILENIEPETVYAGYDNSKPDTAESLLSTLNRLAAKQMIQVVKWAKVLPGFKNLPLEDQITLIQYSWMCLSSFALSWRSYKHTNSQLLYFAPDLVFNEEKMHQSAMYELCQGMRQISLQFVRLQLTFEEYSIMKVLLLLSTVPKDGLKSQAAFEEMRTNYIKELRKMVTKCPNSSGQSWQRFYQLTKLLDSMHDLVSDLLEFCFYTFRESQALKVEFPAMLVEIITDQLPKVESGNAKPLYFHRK
Method in brief: (§1)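 Male Slc:Wistar rats, 7 weeks old, bilaterally adrenalectomized 2 days before assay, kept on 0.45% NaCl. Sugar cubes replaced diet the next evening, with 6 mL 0.45% NaCl/100 g given ip that evening and again on assay morning. Aldosterone (5 μg/kg in sesame oil) or none given sc, test compound sc right after. Urinary Na and K measured by atomic absorption; Na/K reported as mean ± SE.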

[2] = biological target: T2, Androgen receptor (Rattus norvegicus) (UniProt P15207); assay: Relative binding affinity against androgen receptor of rat prostate at 0 degree centigrade; N means negative, < 0.1
T2 sequence (whole entry): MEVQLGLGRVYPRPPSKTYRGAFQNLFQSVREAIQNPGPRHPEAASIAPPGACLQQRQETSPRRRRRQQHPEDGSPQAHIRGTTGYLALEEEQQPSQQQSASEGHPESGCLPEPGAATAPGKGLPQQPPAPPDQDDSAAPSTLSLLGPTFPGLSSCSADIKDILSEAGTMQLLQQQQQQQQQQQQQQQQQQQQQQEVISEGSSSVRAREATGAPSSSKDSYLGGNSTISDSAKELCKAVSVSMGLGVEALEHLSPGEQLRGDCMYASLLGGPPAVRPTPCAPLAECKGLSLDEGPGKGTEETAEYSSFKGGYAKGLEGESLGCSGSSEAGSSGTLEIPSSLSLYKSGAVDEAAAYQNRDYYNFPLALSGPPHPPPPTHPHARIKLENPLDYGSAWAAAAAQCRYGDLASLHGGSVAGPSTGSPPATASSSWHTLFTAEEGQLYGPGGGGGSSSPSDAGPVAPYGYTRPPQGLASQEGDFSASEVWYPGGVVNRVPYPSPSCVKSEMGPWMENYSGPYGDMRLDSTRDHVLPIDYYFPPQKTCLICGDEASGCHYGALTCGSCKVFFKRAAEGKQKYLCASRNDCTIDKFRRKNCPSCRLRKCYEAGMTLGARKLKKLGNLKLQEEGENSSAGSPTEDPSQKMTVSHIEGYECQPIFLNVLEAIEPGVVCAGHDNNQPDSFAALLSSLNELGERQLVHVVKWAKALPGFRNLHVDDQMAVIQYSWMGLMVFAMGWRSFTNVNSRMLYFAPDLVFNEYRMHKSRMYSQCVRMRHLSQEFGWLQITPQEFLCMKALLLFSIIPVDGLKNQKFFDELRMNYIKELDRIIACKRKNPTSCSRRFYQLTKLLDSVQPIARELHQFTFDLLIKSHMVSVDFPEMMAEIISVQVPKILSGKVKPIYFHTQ
Method in brief: (§2)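 Ventral prostate cytosol from rats (4-5 weeks) castrated 1 day before, prepared in pH 7.5 phosphate buffer and spun 2 h at 200000g. Incubated with competitor (0.4 nM-40 μM) and 3H-DHT or 3H-methylnandrolone for 16-20 h at 0 °C or 2 h at 15 °C. Dextran-coated charcoal separation. RBA taken against DHT standard (=100); negative means RBA <0.1%.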

[3] = biological target: T1, Mineralocorticoid receptor (Rattus norvegicus); assay: Agonist activity for urinary Na/k at 250 ug/kg; assay type: functional; conditions: Urine; method in brief: as §1
[4] = biological target: T1, Mineralocorticoid receptor (Rattus norvegicus); assay: Aldosterone (5 ug/kg) antagonist activity for urinary Na/k at 25000 ug/kg; assay type: functional; conditions: Urine; method in brief: as §1
[5] = biological target: T1, Mineralocorticoid receptor (Rattus norvegicus); assay: Aldosterone (5 ug/kg) antagonist activity for urinary Na/k at 0 ug/kg; assay type: functional; conditions: Urine; method in brief: as §1
[6] = biological target: T1, Mineralocorticoid receptor (Rattus norvegicus); assay: (§3) Aldosterone (0 ug/kg) antagonist and agonist activity for urinary Na/k at 0 ug/kg; assay type: functional; conditions: Urine; method in brief: as §1
[7] = biological target: T1, Mineralocorticoid receptor (Rattus norvegicus); assay: Agonist activity for urinary Na/k at 25000 ug/kg; assay type: functional; conditions: Urine; method in brief: as §1
[8] = biological target: T2, Androgen receptor (Rattus norvegicus); assay: Relative binding affinity against androgen receptor of rat prostate at 15 degree centigrade; N means negative, < 0.1; method in brief: as §2
[9] = biological target: T1, Mineralocorticoid receptor (Rattus norvegicus); assay: Relative binding affinity against mineralocorticoid receptor of rat kidney at 0 degree centigrade; value ranges from 44-58%
Method in brief: (§4)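 Kidney cytosol from male Sprague-Dawley rats (4-8 weeks), adrenalectomized 1-2 days before, prepared in pH 7.5 phosphate buffer with DTT, sucrose and 10 mM molybdate, spun at 200000g. Incubated with competitor (0.4 nM-40 μM) and about 1 nM 3H-aldosterone for 42-48 h at 0 °C or 100-120 min at 25/26 °C. Dextran-coated charcoal separation. RBA = ratio of 50%-inhibition concentrations versus aldosterone standard (=100).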

[10] = biological target: T1, Mineralocorticoid receptor (Rattus norvegicus); assay: Aldosterone (0 ug/kg) antagonist activity for urinary Na/k at 0 ug/kg; assay type: functional; conditions: Urine; method in brief: as §1
[11] = biological target: T1, Mineralocorticoid receptor (Rattus norvegicus); assay: Aldosterone (5 ug/kg) antagonist and agonist activity for urinary Na/k at 2500 ug/kg; assay type: functional; conditions: Urine; method in brief: as §1
[12] = biological target: T1, Mineralocorticoid receptor (Rattus norvegicus); assay: Aldosterone (5 ug/kg) antagonist and agonist activity for urinary Na/k at 0 ug/kg; assay type: functional; conditions: Urine; method in brief: as §1
[13] = biological target: T1, Mineralocorticoid receptor (Rattus norvegicus); assay: Aldosterone (5 ug/kg) antagonist activity for urinary Na/k at 250 ug/kg; assay type: functional; conditions: Urine; method in brief: as §1
[14] = biological target: T1, Mineralocorticoid receptor (Rattus norvegicus); assay: Relative binding affinity against mineralocorticoid receptor of rat kidney at 25 degree Centigrade; method in brief: as §4
[15] = biological target: T1, Mineralocorticoid receptor (Rattus norvegicus); assay: Agonist activity for urinary Na/k at 2500 ug/kg; assay type: functional; conditions: Urine; method in brief: as §1
[16] = biological target: T1, Mineralocorticoid receptor (Rattus norvegicus); assay: Aldosterone (0 ug/kg) antagonist and agonist activity for urinary Na/k at 2500 ug/kg; assay type: functional; conditions: Urine; method in brief: as §1
[17] = biological target: T1, Mineralocorticoid receptor (Rattus norvegicus); assay: Relative binding affinity against mineralocorticoid receptor of rat kidney at 0 degree centigrade; value ranges from 36-63%; method in brief: as §4
[18] = biological target: T1, Mineralocorticoid receptor (Rattus norvegicus); assay: Aldosterone (0 ug/kg) antagonist and agonist activity for urinary Na/k at 250 ug/kg; assay type: functional; conditions: Urine; method in brief: as §1
[19] = biological target: T1, Mineralocorticoid receptor (Rattus norvegicus); assay: Aldosterone (5 ug/kg) antagonist and agonist activity for urinary Na/k at 250 ug/kg; assay type: functional; conditions: Urine; method in brief: as §1
[20] = biological target: T1, Mineralocorticoid receptor (Rattus norvegicus); assay: Aldosterone (5 ug/kg) antagonist and agonist activity for urinary Na/k at 25000 ug/kg; assay type: functional; conditions: Urine; method in brief: as §1
[21] = biological target: T1, Mineralocorticoid receptor (Rattus norvegicus); assay: as §3; assay type: functional; conditions: Urine; method in brief: as §1; remark: listed apart in the source
[22] = biological target: T1, Mineralocorticoid receptor (Rattus norvegicus); assay: Aldosterone (0 ug/kg) antagonist and agonist activity for urinary Na/k at 25000 ug/kg; assay type: functional; conditions: Urine; method in brief: as §1
[23] = biological target: T1, Mineralocorticoid receptor (Rattus norvegicus); assay: Relative binding affinity against mineralocorticoid receptor of rat kidney at 0 degree Centigrade; method in brief: as §4
[24] = biological target: T1, Mineralocorticoid receptor (Rattus norvegicus); assay: Relative binding affinity against mineralocorticoid receptor of rat kidney at 0 degree centigrade; value ranges from […]-[…]%
[25] = biological target: T1, Mineralocorticoid receptor (Rattus norvegicus); assay: Relative binding affinity against mineralocorticoid receptor of rat kidney at 25 degree centigrade; value ranges from […]-[…]%
[26] = biological target: T1, Mineralocorticoid receptor (Rattus norvegicus); assay: Aldosterone (0 ug/kg) antagonist and agonist activity for urinary Na/k at 25 ug/kg; assay type: functional; conditions: Urine; method in brief: as §1
[27] = biological target: T1, Mineralocorticoid receptor (Rattus norvegicus); assay: Aldosterone (0 ug/kg) antagonist and agonist activity for urinary Na/k at 2.5 ug/kg; assay type: functional; conditions: Urine; method in brief: as §1
[28] = biological target: T1, Mineralocorticoid receptor (Rattus norvegicus); assay: Aldosterone (5 ug/kg) antagonist and agonist activity for urinary Na/k at 25 ug/kg; assay type: functional; conditions: Urine; method in brief: as §1
[29] = biological target: T1, Mineralocorticoid receptor (Rattus norvegicus); assay: Aldosterone (5 ug/kg) antagonist and agonist activity for urinary Na/k at 2.5 ug/kg; assay type: functional; conditions: Urine; method in brief: as §1

| SMILES | RBA [2] | Activity [6] | Activity [11] | Activity [12] | RBA [14] [%] | Activity [16] | RBA [23] [%] | also measured |
| --- | --- | --- | --- | --- | --- | --- | --- | --- |
| CC12CCC(=O)C=C1CCC1C3CC[C@@]4(CCC(=O)O4)C34COC(C4)[C@@]12F (stereo not given in full) | inactive | 5.1 | 2.5 | 0.4 | 23 | 3.5 |  | Activity [1]: 2.08; Activity [3]: 3.42; Activity [4]: 2.13; Activity [5]: 0.75; Activity [7]: 1.95; RBA [8]: inactive; RBA [9]: 44%; Activity [10]: 4.07; Activity [13]: 1.33; Activity [15]: 2.7 |
| CC12CCC(=O)C=C1CCC1C3CCC(C(=O)CO)C34COC(C4)[C@@H]12 (stereo not given in full) | inactive | 3.5 |  | 0.8 | 32 |  |  | RBA [17]: 36%; Activity [18]: 1.8; Activity [19]: 1.7 |
| CC12CCC(=O)C=C1CCC1C3CC[C@@]4(CCC(=O)O4)C34COC(C4)[C@@H]12 (stereo not given in full) |  | 3.8 | 2.4 | 1.1 and 0.7 | 1.1 | 8.8 | 1.8 | Activity [20]: 2.2; Activity [21]: 7.7; Activity [22]: 3.8 |
| C[C@]12CCC(=O)C=C1CC[C@@H]1[C@@H]2[C@@H](O)C[C@]2(C=O)[C@@H](C(=O)CO)CC[C@@H]12 |  |  |  |  | 100 |  | 100 |  |
| CC(=O)S[C@@H]1CC2=CC(=O)CC[C@]2(C)[C@H]2CC[C@@]3(C)[C@@H](CC[C@@]34CCC(=O)O4)[C@H]12 |  |  |  |  |  |  |  | RBA [24]: 2.3%; Activity [1]: 1.47; Activity [4]: 2.83; RBA [25]: 11%; Activity [13]: 0.93 |
| CC(=O)S[C@@H]1CC2=CC(=O)CCC2(C)C2C3CC4(CO3)C(CC[C@@]43CCC(=O)O3)C21 (stereo not given in full) |  | 7.7 | 1.6 | 1.1 | 0.4 | 6.4 | 0.1 |  |
| CC12CCC(=O)C=C1CCC1C3CCC(C(=O)CO)C34COC(C4)[C@@]12F (stereo not given in full) | inactive | 4.8 |  | 1 | 270 |  | 320 | Activity [26]: 0.3; Activity [27]: 2.8; RBA [8]: inactive; Activity [28]: 0.1; Activity [29]: 0.7 |

Source: ChEMBL document CHEMBL1122971, “Aldosterone antagonists. 1. Synthesis and biological activities of 11 beta,18-epoxypregnane derivatives” (J Med Chem, 1985)
